The target in data set [1] is T1, tear lipocalin (Homo sapiens, UniProt P31025). Nature of the data set: Fluorescence binding assay with NBD-labeled lipids. The note with it: 1 μM tear lipocalin; for fluorescence in the presence of tear lipocalin compared to the unbound label: 1 μM ligand; for Kd: apparent, pH 7.3. Put shortly: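 After equilibration, fluorescence spectra recorded at 20°C, λex 420 nm. Relative intensity at 523 nm used to compute bound label. Triplicate runs, means taken. B/P versus unbound lipid fitted by nonlinear regression to a rectangular hyperbola or Hill equation, giving apparent Kd and n.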

A short description of data set [2]: Centrifugal precipitation of lipid in buffer without protein. Format: physicochemical. The note with it: 10 mM Na-phosphate pH 7.3; ~196,000 × g.
Data set [3] addresses T1, tear lipocalin. Format: binding. The gist of the method: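 Incubated 25°C 30 min or 34°C 16 h, then centrifuged ~196,000 × g, 1 h, same temperature. Bound (supernatant) and precipitated ligand quantified by absorbance via extinction coefficients. Lysozyme 10 μM as negative control. Triplicate means fitted to hyperbola and Hill equation.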
The target in data set [4] is T1, tear lipocalin. Nature of the data set: Linear spectral summation. Format: binding. As to conditions: apparent, tear lipocalin 10 μM, pH 7.3. The gist of the method: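 Each spectrum fitted as linear sum of bound reference (2 μM ligand + 10 μM protein), unbound reference (2 μM ligand in buffer) and baseline, yielding bound and free ligand. Triplicate means fitted to hyperbola or Hill equation.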

In data set [5] the target is T1, tear lipocalin. Briefly: DAUDA displacement fluorescence assay. Format: binding. As to conditions: end of titration.
Where [6] appears, read: apparent, Hill equation fit, 10 μM (C6) or 20 μM (C12) tear lipocalin, 10 mM sodium phosphate pH 7.3.
Setting [7] is: apparent, hyperbola fit, 10 μM (C6) or 20 μM (C12) tear lipocalin, 10 mM sodium phosphate pH 7.3.

Where two headings read alike, the source gives them in different places.

T1 sequence (P31025 19-176): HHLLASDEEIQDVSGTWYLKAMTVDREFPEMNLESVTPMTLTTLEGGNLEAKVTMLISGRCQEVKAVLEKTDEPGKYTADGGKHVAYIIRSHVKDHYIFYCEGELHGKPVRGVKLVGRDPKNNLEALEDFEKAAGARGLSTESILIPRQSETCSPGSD

For the compound `CCCCCCCCCCCCC/C=C/[C@@H](O)[C@H](CO)NC(=O)CCCCCNc1ccc([N+](=O)[O-])c2nonc12` [C6-NBD ceramide, N-[6-[(7-nitro-2-1,3-benzoxadiazol-4-yl)amino]hexanoyl]-D-erythro-sphingosine], the “fluorescence in the presence of tear lipocalin compared to the unbound label” value on tear lipocalin [1] is recorded as “enhanced fluorescence”. The Kd at tear lipocalin [1] (Hill equation fit) came out at 80 nM; at tear lipocalin [1] (hyperbola fit) it was 80 nM; on tear lipocalin [3] (setting [6]), 290 nM; on tear lipocalin [3] (setting [7]), 320 nM; at tear lipocalin [4] (Hill equation fit) it was 70 nM; at tear lipocalin [4] (hyperbola fit), 60 nM. Besides, the precipitation in buffer result in data set [2] is on record as “complete precipitation”. In addition, the “apparent dissociation constant (Kd)” value on tear lipocalin [3] (fit not named) was “sub-micromolar”.
With `CCCCCCCCCCCCC/C=C/[C@@H](O)[C@H](CO)NC(=O)CCCCCCCCCCCNc1ccc([N+](=O)[O-])c2nonc12` [C12-NBD ceramide, N-[12-[(7-nitro-2-1,3-benzoxadiazol-4-yl)amino]dodecanoyl]-D-erythro-sphingosine], the “fluorescence in the presence of tear lipocalin compared to the unbound label” value at tear lipocalin [1] is “enhanced fluorescence”. In addition, the Kd on tear lipocalin [1] (Hill equation fit) was determined as 100 nM; at tear lipocalin [1] (hyperbola fit) it was 130 nM; on tear lipocalin [3] (setting [6]), 1060 nM; on tear lipocalin [3] (setting [7]), 1230 nM; at tear lipocalin [3] (read-out: apparent dissociation constant (Kd), fit not named), 1200 nM. In data set [2], the precipitation in buffer result is “complete precipitation”.
Regarding `CCCCCCCCCCCCC/C=C/[C@@H](O)[C@H](CO)NC(=O)CCCCCCCCCCCCCCCCC` [C18-ceramide, ceramide-N-(octadecanoyl) sphing-4-enine, also known as N-stearoyl-D-erythro-sphingosine], the “residual DAUDA fluorescence compared with stearic acid” value on tear lipocalin [5] is given as “twice as great”.

Values taken from publication PMC5835416 (Biochimica et biophysica acta, 2018).
